Measured values taken from ChEMBL document CHEMBL5046221, “Identification of Pyrimidine-Based Lead Compounds for Understudied Kinases Implicated in Driving Neurodegeneration” (J Med Chem, 2022).

What was measured:
[1] = target: T1, MAP/microtubule affinity-regulating kinase 4 (Homo sapiens, UniProt Q96L34); test: Displacement of tracer K5 from NLuc fused MARK4 (unknown origin) expressed in HEK293 cells by NanoBRET assay; type: cell-based
T1 sequence (Q96L34 whole entry): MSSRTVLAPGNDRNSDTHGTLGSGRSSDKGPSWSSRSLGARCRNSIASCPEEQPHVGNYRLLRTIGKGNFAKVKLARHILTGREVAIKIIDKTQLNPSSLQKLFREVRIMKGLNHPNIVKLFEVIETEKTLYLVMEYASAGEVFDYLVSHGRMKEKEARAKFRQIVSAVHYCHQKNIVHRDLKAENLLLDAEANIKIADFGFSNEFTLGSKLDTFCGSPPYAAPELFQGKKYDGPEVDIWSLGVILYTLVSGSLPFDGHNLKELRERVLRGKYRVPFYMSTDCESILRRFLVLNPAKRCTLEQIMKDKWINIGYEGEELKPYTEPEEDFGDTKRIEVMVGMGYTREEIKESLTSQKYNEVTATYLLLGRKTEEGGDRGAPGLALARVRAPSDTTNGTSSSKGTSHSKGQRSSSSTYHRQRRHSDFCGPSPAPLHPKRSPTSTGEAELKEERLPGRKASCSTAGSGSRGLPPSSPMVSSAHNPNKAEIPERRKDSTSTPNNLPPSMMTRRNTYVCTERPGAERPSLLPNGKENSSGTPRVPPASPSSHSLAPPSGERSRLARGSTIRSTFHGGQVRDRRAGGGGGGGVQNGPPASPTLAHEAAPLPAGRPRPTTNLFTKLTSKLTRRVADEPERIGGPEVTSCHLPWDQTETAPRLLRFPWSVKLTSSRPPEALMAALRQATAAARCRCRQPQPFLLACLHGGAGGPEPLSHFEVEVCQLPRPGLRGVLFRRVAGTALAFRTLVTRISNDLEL

[2] = target: T2, Serine/threonine-protein kinase 17A (Homo sapiens, UniProt Q9UEE5); test: Displacement of tracer K9 from NLuc fused DRAK1 (unknown origin) expressed in HEK293 cells by NanoBRET assay; type: cell-based
T2 sequence (Q9UEE5 whole entry): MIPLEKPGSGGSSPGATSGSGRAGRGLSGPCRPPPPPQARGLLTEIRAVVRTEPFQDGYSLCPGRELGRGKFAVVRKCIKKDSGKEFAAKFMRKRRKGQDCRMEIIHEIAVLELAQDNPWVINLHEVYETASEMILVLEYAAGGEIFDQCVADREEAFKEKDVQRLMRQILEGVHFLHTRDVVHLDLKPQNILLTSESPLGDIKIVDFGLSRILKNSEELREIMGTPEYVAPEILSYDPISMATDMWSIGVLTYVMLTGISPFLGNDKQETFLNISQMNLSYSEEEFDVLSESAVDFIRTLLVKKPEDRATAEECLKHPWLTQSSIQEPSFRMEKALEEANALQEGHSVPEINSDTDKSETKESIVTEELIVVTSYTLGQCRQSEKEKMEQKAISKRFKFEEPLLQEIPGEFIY

[3] = Effective permeability in PBS at 7.4 incubated for 5 hrs by PAMPA analysis; type: ADME; details: pH 7.4, 5 h
Procedure, shortened: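 PAMPA: DMSO stocks were diluted in PBS pH 7.4 and placed in the donor compartment, with PBS pH 7.4 in the acceptor, for 5 h. Both compartments were quantified by CLND against a calibration curve, with background nitrogen correction. Effective permeability was calculated from donor and acceptor concentrations using measured rather than assumed solubility.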

[4] = target: T3, Serine/threonine-protein kinase TBK1 (Homo sapiens, UniProt Q9UHD2); test: Displacement of tracer K5 from NLuc fused TBK1 (unknown origin) expressed in HEK293 cells by NanoBRET assay; type: cell-based
T3 sequence (Q9UHD2 whole entry): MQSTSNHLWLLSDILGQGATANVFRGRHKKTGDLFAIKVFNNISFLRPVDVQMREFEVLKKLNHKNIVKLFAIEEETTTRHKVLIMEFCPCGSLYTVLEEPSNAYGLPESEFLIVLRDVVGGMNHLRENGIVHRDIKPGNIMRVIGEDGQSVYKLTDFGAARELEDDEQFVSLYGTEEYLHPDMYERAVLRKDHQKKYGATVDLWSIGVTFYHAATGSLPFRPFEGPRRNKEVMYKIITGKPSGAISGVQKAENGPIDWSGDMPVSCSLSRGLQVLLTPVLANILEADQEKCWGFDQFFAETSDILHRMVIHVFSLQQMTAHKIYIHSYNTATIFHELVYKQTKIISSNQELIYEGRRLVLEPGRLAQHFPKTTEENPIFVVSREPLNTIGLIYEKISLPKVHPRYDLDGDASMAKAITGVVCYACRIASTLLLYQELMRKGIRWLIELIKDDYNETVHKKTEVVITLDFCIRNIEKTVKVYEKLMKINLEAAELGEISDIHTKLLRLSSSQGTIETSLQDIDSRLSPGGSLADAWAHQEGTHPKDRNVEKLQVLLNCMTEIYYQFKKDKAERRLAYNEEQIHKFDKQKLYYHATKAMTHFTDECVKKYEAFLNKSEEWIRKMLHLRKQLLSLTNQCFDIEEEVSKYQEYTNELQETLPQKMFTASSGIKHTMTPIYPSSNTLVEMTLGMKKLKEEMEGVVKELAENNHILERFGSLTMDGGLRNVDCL
Procedure, shortened: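 HEK293 cells grown in DMEM with 10% FBS at 37 °C, 5% CO2. NanoBRET assay run in dose–response per manufacturer's protocol with tracer K-5 at 0.5 μM. SEM calculated for assays run more than once.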

[5] = Kinetic solubility of compound in PBS at pH 7.4 incubated for 24 hrs by chemiluminscent nitrogen detection method; type: physicochemical; details: buffer, pH 7.4, 24 h
Procedure, shortened: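 Filtrates were quantified by total chemiluminescent nitrogen determination against a calibration curve, with correction for background nitrogen from DMSO and medium.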

[6] = target: T4, Myosin light chain kinase 2, skeletal/cardiac muscle (Homo sapiens, UniProt Q9H1R3); test: Inhibition of full length recombinant human MYLK2 using KKLNRTLSFAEPG as substrate incubated for 40 mins in presence of [gamma-33P-ATP] by radiometric scintillation assay
T4 sequence (Q9H1R3 whole entry): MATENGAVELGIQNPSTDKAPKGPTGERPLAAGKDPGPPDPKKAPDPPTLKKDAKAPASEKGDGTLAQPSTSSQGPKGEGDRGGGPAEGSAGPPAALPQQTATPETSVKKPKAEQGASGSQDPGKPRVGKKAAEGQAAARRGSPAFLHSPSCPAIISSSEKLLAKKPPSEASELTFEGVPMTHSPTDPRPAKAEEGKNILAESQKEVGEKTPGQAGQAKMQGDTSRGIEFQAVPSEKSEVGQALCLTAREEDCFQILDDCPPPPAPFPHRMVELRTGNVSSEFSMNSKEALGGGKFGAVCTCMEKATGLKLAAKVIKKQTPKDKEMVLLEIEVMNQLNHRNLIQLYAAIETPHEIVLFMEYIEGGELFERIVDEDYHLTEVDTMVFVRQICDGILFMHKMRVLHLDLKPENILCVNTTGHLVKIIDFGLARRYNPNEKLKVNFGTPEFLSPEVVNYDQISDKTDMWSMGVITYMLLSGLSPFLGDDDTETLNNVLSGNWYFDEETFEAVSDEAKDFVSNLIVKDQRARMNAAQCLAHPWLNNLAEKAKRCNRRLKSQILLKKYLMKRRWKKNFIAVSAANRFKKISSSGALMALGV
Procedure, shortened: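 Eurofins radiometric enzymatic assay with ATP at Km for each kinase. IC50 was derived from a 9-point dose–response curve run in duplicate.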

[7] = target: MAP/microtubule affinity-regulating kinase 3 (Homo sapiens, UniProt P27448); test: Displacement of tracer K9 from NLuc fused MARK3 (unknown origin) expressed in HEK293 cells by NanoBRET assay; type: cell-based
Sequence of MAP/microtubule affinity-regulating kinase 3 (P27448 whole entry, the tested form may be a part): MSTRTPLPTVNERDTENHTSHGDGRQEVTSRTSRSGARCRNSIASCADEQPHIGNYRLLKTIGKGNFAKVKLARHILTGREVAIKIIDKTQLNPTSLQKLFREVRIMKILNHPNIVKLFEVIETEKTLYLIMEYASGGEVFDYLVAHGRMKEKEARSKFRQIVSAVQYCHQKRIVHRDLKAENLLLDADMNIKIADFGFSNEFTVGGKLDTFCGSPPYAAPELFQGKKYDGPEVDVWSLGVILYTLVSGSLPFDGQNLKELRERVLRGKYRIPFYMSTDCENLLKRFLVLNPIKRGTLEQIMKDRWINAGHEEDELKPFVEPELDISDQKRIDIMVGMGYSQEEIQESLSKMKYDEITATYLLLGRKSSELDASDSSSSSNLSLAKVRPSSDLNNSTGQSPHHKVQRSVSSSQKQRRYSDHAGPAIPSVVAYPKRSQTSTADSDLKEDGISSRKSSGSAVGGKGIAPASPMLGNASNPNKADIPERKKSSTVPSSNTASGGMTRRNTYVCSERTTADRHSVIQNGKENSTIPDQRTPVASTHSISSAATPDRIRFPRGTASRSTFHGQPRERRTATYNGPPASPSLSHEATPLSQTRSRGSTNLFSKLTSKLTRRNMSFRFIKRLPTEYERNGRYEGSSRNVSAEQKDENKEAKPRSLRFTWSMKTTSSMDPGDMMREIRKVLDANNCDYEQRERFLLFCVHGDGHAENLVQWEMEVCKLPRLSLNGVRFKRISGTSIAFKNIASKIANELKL

[8] = target: T4, Myosin light chain kinase 2, skeletal/cardiac muscle; test: Inhibition of NanoLuc-fused MYLK2 (unknown origin) expressed in HEK293 cells incubated for 2 hrs by NanoBRET assay; type: cell-based
Procedure, shortened: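 Cellular NanoBRET target-engagement assays were run by Carna Biosciences to the manufacturer's protocol. Dose–response was in singlicate, with compounds tested at concentrations up to 10 μM.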

[9] = target: T5, Serine/threonine-protein kinase 17B (Homo sapiens) (UniProt O94768); test: Inhibition of full length recombinant human DRAK2 using KKRPQRRYSNVF as substrate at 1 uM incubated for 120 mins in presence of [gamma-33P-ATP] by radiometric scintillation assay relative to control
T5 sequence (whole entry): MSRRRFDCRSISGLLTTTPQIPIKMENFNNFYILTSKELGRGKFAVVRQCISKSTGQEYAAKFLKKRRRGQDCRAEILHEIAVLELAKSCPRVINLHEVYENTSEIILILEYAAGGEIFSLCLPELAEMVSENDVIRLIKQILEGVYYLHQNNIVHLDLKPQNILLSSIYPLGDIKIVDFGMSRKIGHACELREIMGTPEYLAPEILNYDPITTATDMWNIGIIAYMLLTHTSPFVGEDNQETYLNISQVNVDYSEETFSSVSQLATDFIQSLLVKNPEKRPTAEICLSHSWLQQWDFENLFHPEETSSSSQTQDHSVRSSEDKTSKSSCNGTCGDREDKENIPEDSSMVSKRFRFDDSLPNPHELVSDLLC
Procedure, shortened: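 Eurofins radiometric kinase assay with ATP at Km for each kinase. Compound was tested at a single 1 μM concentration in duplicate, and the result is reported as percent of control.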

**Q.** With `Cc1nn(CC(F)(F)F)cc1Nc1nccc(NCCc2cnc[nH]2)n1` as the molecule, how does the IC50 [1] read?
**A.** Its IC50 is over 10 µM.

**Q.** And the IC50 [2]?
**A.** Its IC50 is over 10 µM.

**Q.** What about the Peff [3] of the same molecule?
**A.** Its Peff is 6.23 10^-8cm/s.

**Q.** What about the IC50 [4] of the same molecule?
**A.** Its IC50 is over 10 µM.

**Q.** What about the Kinetic solubility [5] of the same molecule?
**A.** Its Kinetic solubility is 177 µM.

**Q.** What about the IC50 [6] of the same molecule?
**A.** Its IC50 is 0.479 µM.

**Q.** And the IC50 [7]?
**A.** Its IC50 is over 10 µM.

**Q.** And the IC50 [8]?
**A.** Its IC50 is 3.67 µM.

**Q.** What about the % control [9] of the same molecule?
**A.** Its % control is 91%.
